Test [1] deals with T1, Coagulation factor VII (Homo sapiens, UniProt P08709).
T1 sequence (P08709 whole entry): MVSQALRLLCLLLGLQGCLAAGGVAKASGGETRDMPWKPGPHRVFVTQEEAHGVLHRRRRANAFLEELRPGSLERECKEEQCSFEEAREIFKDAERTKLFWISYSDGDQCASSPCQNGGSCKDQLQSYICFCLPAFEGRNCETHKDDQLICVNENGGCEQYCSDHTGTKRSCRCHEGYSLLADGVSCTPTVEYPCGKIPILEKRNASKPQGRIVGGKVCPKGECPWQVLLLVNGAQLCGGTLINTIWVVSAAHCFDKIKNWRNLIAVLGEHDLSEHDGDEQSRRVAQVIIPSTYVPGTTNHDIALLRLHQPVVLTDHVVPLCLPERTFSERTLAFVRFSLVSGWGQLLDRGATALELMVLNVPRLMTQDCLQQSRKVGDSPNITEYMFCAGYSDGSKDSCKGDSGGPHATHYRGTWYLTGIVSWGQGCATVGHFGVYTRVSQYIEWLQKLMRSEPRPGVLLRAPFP
In words: Inhibition of tissue coagulation factor VII. In a few lines: (§1)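 Chromogenic enzyme assays: factor Xa, thrombin (IIa), or tissue factor/VIIa complex, each with its own specific chromogenic substrate. Activity was followed as the rise in absorbance at 405 nm from released p-nitroaniline as substrate was cleaved. Inhibition was taken as the reduced change in absorbance and expressed as IC50.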

Test [2] addresses Coagulation factor X (Homo sapiens, UniProt P00742). In words: Inhibition of coagulation factor X. In a few lines:
as §1

Test [3] deals with Prothrombin (Homo sapiens, UniProt P00734). Kind of test: Inhibitory activity against thrombin (IIa). In a few lines:
as §1

Test [4] concerns the target Thrombin and coagulation factor VII (Homo sapiens) (UniProt P00734+P08709). Kind of test: Selectivity ratio for tissue factor VIIa and thrombin (IIa). The test is classed as protein assay.

Each structure is given as a SMILES string.

Chain of Coagulation factor X (P00742 41-179 limits assumed): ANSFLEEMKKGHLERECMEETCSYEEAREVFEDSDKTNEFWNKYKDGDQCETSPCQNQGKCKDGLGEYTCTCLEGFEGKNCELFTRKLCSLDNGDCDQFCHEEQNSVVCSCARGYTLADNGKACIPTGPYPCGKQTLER
Chain of Coagulation factor X (P00742 235-488 limits assumed): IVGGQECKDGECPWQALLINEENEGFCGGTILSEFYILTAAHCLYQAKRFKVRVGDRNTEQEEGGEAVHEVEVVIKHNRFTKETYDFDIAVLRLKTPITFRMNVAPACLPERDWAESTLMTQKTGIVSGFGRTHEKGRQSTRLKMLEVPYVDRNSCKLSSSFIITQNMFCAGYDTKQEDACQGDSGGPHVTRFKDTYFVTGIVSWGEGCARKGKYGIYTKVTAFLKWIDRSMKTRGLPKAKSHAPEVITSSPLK

In the case of `N#Cc1ccc(C[C@H](NC(=O)[C@@H](Cc2ccccc2)NS(=O)(=O)Cc2ccccc2)C(=O)N[C@@H](CCCNC(=N)N)C(=O)c2nccs2)cc1`, the concentration for half-maximal inhibition (IC50) (commonly the midpoint of a concentration-inhibition curve) in test [1] is 0.34 µM; in test [2], 0.9 µM; in test [3], 50 µM. Further, the Ratio in test [4] came out at 147.
On to `NC(=O)C[C@H](NC(=O)[C@@H](Cc1ccccc1)NS(=O)(=O)Cc1ccccc1)C(=O)N[C@@H](CCCN=C(N)N)C(=O)c1nccs1`, for which the half-maximal inhibitory concentration (IC50) in test [1] turned out to be 1.03 µM; in test [2] it was 2.1 µM; in test [3], 60 µM.
For `N=C(N)NCCC[C@H](NC(=O)[C@H](Cc1ccccc1)NC(=O)[C@@H](Cc1ccccc1)NS(=O)(=O)Cc1ccccc1)C(=O)c1nccs1`, the values for the IC50 in test [1], in test [2] and in test [3] were 0.042 µM, 0.027 µM and 4 µM, respectively. Moreover, the Ratio in test [4] was found to be 95.
For `CC[C@@H](C)[C@H](NC(=O)[C@@H](Cc1ccccc1)NS(=O)(=O)Cc1ccccc1)C(=O)N[C@@H](CCCN=C(N)N)C(=O)c1nccs1`, the IC50 in test [2] came to 0.38 µM; in test [3], 19.3 µM. In test [4], the Ratio is 64.
`N=C(N)NCCC[C@H](NC(=O)[C@H](Cc1ccccc1F)NC(=O)[C@@H](Cc1ccccc1)NS(=O)(=O)Cc1ccccc1)C(=O)c1nccs1`: the values for the 50% inhibitory concentration (IC50) in test [1], in test [2] and in test [3] were 0.09 µM, 0.21 µM and above 30 µM, respectively. Moreover, the Ratio in test [4] is above 333.
For the compound `Cc1ccccc1C[C@H](NC(=O)[C@@H](Cc1ccccc1)NS(=O)(=O)Cc1ccccc1)C(=O)N[C@@H](CCCN=C(N)N)C(=O)c1nccs1`, the Ratio in test [4] turned out to be 90.
The same measure, in the same setting: the value for `Cc1cccc(C[C@H](NC(=O)[C@@H](Cc2ccccc2)NS(=O)(=O)Cc2ccccc2)C(=O)N[C@@H](CCCN=C(N)N)C(=O)c2nccs2)c1` was 71.
For the compound `N#CC[C@H](NC(=O)[C@@H](Cc1ccccc1)NS(=O)(=O)Cc1ccccc1)C(=O)N[C@@H](CCCNC(=N)N)C(=O)c1nccs1`, the figures for the IC50 in test [1], in test [2] and in test [3] were 1.45 µM, 2.4 µM and 100 µM, respectively. Besides, the Ratio in test [4] was 69.
In the case of `NC(N)=NCCC[C@H](NC(=O)[C@H](Cc1cccnc1)NC(=O)[C@@H](Cc1ccccc1)NS(=O)(=O)Cc1ccccc1)C(=O)c1nccs1`, the values for the IC50 in test [1], in test [2] and in test [3] were 0.2 µM, 0.29 µM and 100 µM, respectively.
Take `N=C(N)NCCC[C@H](NC(=O)[C@H](Cc1cccnc1)NC(=O)[C@@H](Cc1ccccc1)NS(=O)(=O)Cc1ccccc1)C(=O)c1nccs1`: the Ratio in test [4] came to 500.
On the same count and under the same terms, the figure for `N=C(N)NCCC[C@H](NC(=O)[C@H](CC(N)=O)NC(=O)[C@@H](Cc1ccccc1)NS(=O)(=O)Cc1ccccc1)C(=O)c1nccs1` is 58.
`Cc1cccc(C[C@H](NC(=O)[C@@H](Cc2ccccc2)NS(=O)(=O)Cc2ccccc2)C(=O)N[C@@H](CCCNC(=N)N)C(=O)c2nccs2)c1`: the IC50 in test [1] was found to be 0.17 µM; in test [2], 0.16 µM; in test [3], 12 µM.
Regarding `N=C(N)NCCC[C@H](NC(=O)[C@H](Cc1ccc(F)c(F)c1)NC(=O)[C@@H](Cc1ccccc1)NS(=O)(=O)Cc1ccccc1)C(=O)c1nccs1`, the half-inhibitory concentration (IC50) in test [1] was 0.16 µM; in test [2] it was 0.21 µM; in test [3] it was 11.2 µM. For the same compound, the Ratio in test [4] turned out to be 70.
For the compound `N=C(N)NCCC[C@H](NC(=O)[C@H](Cc1cccc(Cl)c1)NC(=O)[C@@H](Cc1ccccc1)NS(=O)(=O)Cc1ccccc1)C(=O)c1nccs1`, the concentration for half-maximal inhibition (IC50) in test [1] was 0.23 µM; in test [2], 0.27 µM; in test [3], 14.6 µM. Besides, in test [4], the Ratio was 63.
In the case of `N=C(N)NCCC[C@H](NC(=O)[C@H](Cc1cccc(F)c1)NC(=O)[C@@H](Cc1ccccc1)NS(=O)(=O)Cc1ccccc1)C(=O)c1nccs1`, the IC50 was found to be 0.2 µM in test [1], 0.25 µM in test [2] and 15 µM in test [3]. For the same compound, the Ratio in test [4] was determined as 75.
Take `Cc1ccccc1C[C@H](NC(=O)[C@@H](Cc1ccccc1)NS(=O)(=O)Cc1ccccc1)C(=O)N[C@@H](CCCNC(=N)N)C(=O)c1nccs1`: the IC50 in test [1] amounted to 0.24 µM; in test [2] it was 0.33 µM; in test [3], 21.7 µM.
As to `N=C(N)NCCC[C@H](NC(=O)[C@H](Cc1cccc(C(F)(F)F)c1)NC(=O)[C@@H](Cc1ccccc1)NS(=O)(=O)Cc1ccccc1)C(=O)c1nccs1`, the results for the half-inhibitory concentration (IC50) in test [1], in test [2] and in test [3] were 0.8 µM, 1 µM and 84.9 µM, respectively. Also, the Ratio in test [4] was 106.

Values taken from ChEMBL document CHEMBL1136109, “Polymer-assisted solution-phase (PASP) parallel synthesis of an alpha-ketothiazole library as tissue factor VIIa inhibitors” (Bioorg Med Chem Lett, 2003).
